From ChEMBL document CHEMBL1811811, “Characterization of anticancer properties of 2,6-diisopropylphenol-docosahexaenoate and analogues in breast cancer cells” (Bioorg Med Chem, 2010)
Active and inactive are the calls of the source. No cut-off for these calls is given here.

Key:
MDA-MB-231 [1] = test: Growth inhibition of human MDA-MB-231 cells after 48 hrs by WST1 assay; type: functional, cell-based
In short: (§1)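 Cells seeded at 5000/well, grown overnight (18 h) in DMEM complete medium, then switched to DMEM with 2% FBS plus treatment for 48 h at 37 °C, 5% CO2; ethanol vehicle control. WST-1 read at day 0 (baseline, X) and end; growth normalized as (Y−X)/X×100, 100 to 0 = growth inhibition, 0 to −100 = cell death. Mean ± SD, at least four experiments.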

MDA-MB-231 [2] = test: Total growth inhibition of human MDA-MB-231 cells after 48 hrs by WST1 assay; type: functional; in short: as §1
Serum [3] = test: Stability in mouse serum at 1 mM incubated for 2 hrs at 37 degC by HPLC; details: 1000 µM
AU565 [4] = test: Cytotoxicity against human AU565 cells at 25 uM after 48 hrs by WST1 assay; type: functional, cell-based; in short: as §1
HMEC [5] = test: Cytotoxicity against human HMEC cells at 25 uM after 48 hrs by WST1 assay; type: cell-based; in short: as §1
AU565 [6] = test: Growth inhibition of human AU565 cells at 25 uM after 48 hrs by WST1 assay; type: functional, cell-based; in short: as §1
MCF7 [7] = test: Cytotoxicity against human MCF7 cells at 25 uM after 48 hrs by WST1 assay; type: functional, cell-based; in short: as §1
MDA-MB-231 [8] = test: Induction of apoptosis in human MDA-MB-231 cells assessed as apoptotic cells at 10 uM after 24 hrs by annexin V/propidium iodide staining based FACS flow cytometry (reference value: 1.8 +/- 0.3 %); type: functional
MDA-MB-231 [9] = test: Induction of apoptosis in human MDA-MB-231 cells assessed as necrotic cells at 10 uM after 24 hrs by annexin V/propidium iodide staining based FACS flow cytometry (reference value: 9.2 +/- 0.8 %); type: functional
MDA-MB-231 [10] = test: Induction of apoptosis in human MDA-MB-231 cells assessed as viable cells at 1 uM after 24 hrs by annexin V/propidium iodide staining based FACS flow cytometry (reference value: 89 +/- 1 %); type: functional; details: MDA-MB-231, 24 h, read-out: Activity
HMEC [11] = test: Growth inhibition of human HMEC cells at 25 uM after 48 hrs by WST1 assay; type: cell-based; in short: as §1
MDA-MB-231 [12] = test: Induction of apoptosis in human MDA-MB-231 cells assessed as viable cells at 10 uM after 24 hrs by annexin V/propidium iodide staining based FACS flow cytometry (reference value: 89 +/- 1 %); type: functional; details: MDA-MB-231, 24 h, read-out: Activity
MDA-MB-361 [13] = test: Growth inhibition of human MDA-MB-361 cells at 25 uM after 48 hrs by WST1 assay; type: functional, cell-based; in short: as §1
MDA-MB-231 [14] = test: Induction of apoptosis in human MDA-MB-231 cells assessed as necrotic cells at 1 uM after 24 hrs by annexin V/propidium iodide staining based FACS flow cytometry (reference value: 9.2 +/- 0.8 %); type: functional
MDA-MB-231 [15] = test: Cytotoxicity against human MDA-MB-231 cells at 10 uM after 48 hrs by WST1 assay; type: functional, cell-based; in short: as §1
MDA-MB-361 [16] = test: Cytotoxicity against human MDA-MB-361 cells at 25 uM after 48 hrs by WST1 assay; type: functional, cell-based; in short: as §1
MDA-MB-231 [17] = test: Induction of apoptosis in human MDA-MB-231 cells assessed as apoptotic cells at 1 uM after 24 hrs by annexin V/propidium iodide staining based FACS flow cytometry (reference value: 1.8 +/- 0.3 %); type: functional
MCF7 [18] = test: Growth inhibition of human MCF7 cells at 25 uM after 48 hrs by WST1 assay; type: functional, cell-based; in short: as §1
Serum [19] = test: Stability in human serum at 1 mM incubated for 2 hrs at 37 degC by HPLC; details: 1000 µM
MDA-MB-231 [20] = test: Growth inhibition of human MDA-MB-231 cells at 25 uM after 48 hrs by WST1 assay; type: functional, cell-based; in short: as §1
[21] = biological target: T1, Histone deacetylase (Homo sapiens) (UniProt Q13547+O15379+Q9UBN7+Q92769+Q9UQL6+Q8WUI4+Q9BY41+Q96DB2+P56524+Q9UKV0+Q969S8); test: Inhibition of HDAC in human MDA-MB-231 cells up to 25 uM after 2 hrs relative to control; type: cell-based
In short: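 MDA-MB-231 cells treated 2 h at 37 °C in DMEM with 2% FBS with varying concentrations; rinsed in PBS, trypsinized, normalized to 2×10^6 cells/mL in PBS with 0.1% Triton X-100, sonicated on ice. Total (non-specific) HDAC activity measured with a fluorometric kit; trichostatin A used for maximum inhibition to correct non-specific readings. Expressed as % of total HDAC activity versus vehicle.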

[22] = biological target: T1, Histone deacetylase (Homo sapiens); test: Inhibition of HDAC in human MDA-MB-231 cells at 10 to 25 uM after 2 hrs relative to control; type: cell-based
In short: (§2)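 Cells exposed 2 h at 37 °C to varying concentrations in DMEM/2% FBS, washed, trypsinized, adjusted to 2×10^6 cells/mL in PBS with 0.1% Triton X-100, and sonicated on ice. Total HDAC activity measured with a fluorometric kit; trichostatin A used as maximum inhibition to correct non-specific signal. Expressed as % of total HDAC activity versus vehicle.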

[23] = biological target: T1, Histone deacetylase (Homo sapiens); test: Inhibition of HDAC in human MDA-MB-231 cells after 2 hrs; type: cell-based; in short: as §2
[24] = Homo sapiens, MDA-MB-231, 48 h, read-out: IC50

Row | SMILES | growth inhibition (GI) (MDA-MB-231 [1]) | IC50 (MDA-MB-231 [1]; [24]) [µM] | TGI (MDA-MB-231 [2]; MDA-MB-231, 48 h) [µM] | Activity (AU565 [4]) | Activity (HMEC [5]) | growth inhibition (GI) (AU565 [6]) | Activity (MCF7 [7]) | Activity (MDA-MB-231 [8]) [%] | Activity (MDA-MB-231 [9]) [%] | viability at 1 µM (MDA-MB-231 [10]) [%] | Activity (HMEC [11]) | viability at 10 µM (MDA-MB-231 [12]) [%] | growth inhibition (GI) (MDA-MB-361 [13]) | Activity (MDA-MB-231 [14]) [%] | Activity (MDA-MB-361 [16]) | Activity (MDA-MB-231 [17]) [%] | growth inhibition (GI) (MCF7 [18]) | also measured
1 | CC/C=C\C/C=C\C/C=C\C/C=C\C/C=C\C/C=C\CCC(=O)Oc1ccccc1 | inactive | > 25 | > 25 |  |  |  |  |  |  |  |  |  |  |  |  |  |  | 
2 | CC/C=C\C/C=C\C/C=C\C/C=C\C/C=C\C/C=C\CCC(=O)Oc1ccccc1C(C)C | Dose-dependent effect | 8.2 | 12.1 | Active | Non-toxic | Active | Active | 26.4 | 37.5 | 89.6 | Non-toxic | 36.2 | Active | 8.6 | Active | 1.8 | Active | Stability (Serum [3]): Stable; Activity (MDA-MB-231 [15]): Active; Stability (Serum [19]): Stable
3 | CC/C=C\C/C=C\C/C=C\C/C=C\C/C=C\C/C=C\CCC(=O)O [DOCONEXENT] | Dose-dependent effect |  |  |  |  |  |  | 1.8 | 10.7 | 90.3 |  | 87.6 |  | 7.6 |  | 2.1 |  | Stability (Serum [3]): Stable; growth inhibition (GI) (MDA-MB-231 [20]): inactive; inhibition [21]: inactive; Stability (Serum [19]): Stable
4 | CC(C)c1cccc(C(C)C)c1O [PROPOFOL] |  |  |  | inactive | Non-toxic | inactive | inactive | 2.4 | 9.4 | 90.9 | Non-toxic | 88.2 | inactive | 7.1 | inactive | 2 | inactive | inhibition [21]: inactive
5 | CC/C=C\C/C=C\C/C=C\C/C=C\C/C=C\C/C=C\CCC(=O)Oc1c(C(C)C)cccc1C(C)C | Dose-dependent effect | 2.9 | 4.2 | Active | Non-toxic | Active | Active | 22.2 | 40.4 | 90.5 | Non-toxic | 37.4 | Active | 7.7 | Active | 1.8 | Active | Stability (Serum [3]): Stable; inhibition [22]: 30%; inhibition [23]: Dose-dependent effect; Activity (MDA-MB-231 [15]): Active; Stability (Serum [19]): Stable
6 | CC/C=C\C/C=C\C/C=C\C/C=C\C/C=C\C/C=C\CCC(=O)Nc1ccccc1C(C)C |  | 6.5 | 8.5 |  |  |  |  |  |  |  |  |  |  |  |  |  |  | 
7 | CC/C=C\C/C=C\C/C=C\C/C=C\C/C=C\C/C=C\CCC(=O)Oc1ccc(C(C)C)cc1C(C)C | Dose-dependent effect | 7.3 | 12.6 |  |  |  |  |  |  |  |  |  |  |  |  |  |  | 
8 | CC/C=C\C/C=C\C/C=C\C/C=C\C/C=C\C/C=C\CCC(=O)Nc1ccccc1 |  |  |  |  |  |  |  |  |  |  |  |  |  |  |  |  |  | IC50 (MDA-MB-231 [1]; mda-mb-231): Not Active; TGI (MDA-MB-231 [2]): inactive
9 | Oc1ccccc1C1CCCCC1 |  |  |  |  |  |  |  |  |  |  |  |  |  |  |  |  |  | growth inhibition (GI) (MDA-MB-231 [20]): Active
10 | CC/C=C\C/C=C\C/C=C\C/C=C\C/C=C\C/C=C\CCC(=O)Nc1c(C(C)C)cccc1C(C)C |  | 3.7 | 5.5 |  |  |  |  |  |  |  |  |  |  |  |  |  |  | 
11 | CC/C=C\C/C=C\C/C=C\C/C=C\C/C=C\C/C=C\CCC(=O)Oc1ccccc1C1CCCCC1 | Dose-dependent effect | 8.4 | 18.7 |  |  |  |  |  |  |  |  |  |  |  |  |  |  | 
12 | CC(C)c1ccccc1O |  |  |  | inactive | Non-toxic | inactive | inactive | 2.2 | 9 | 93.7 | Non-toxic | 88.8 | inactive | 4.9 | inactive | 1.5 | inactive | 
